Test results taken from ChEMBL document CHEMBL4196022, “Alkynyl-containing phenylthiazoles: Systemically active antibacterial agents effective against methicillin-resistant Staphylococcus aureus (MRSA)” (Eur J Med Chem, 2018).
≈ marks a conversion by molar mass, not a printed value.

Key:
[1] = system: Staphylococcus aureus; test: Potency index, ratio of vancomycin MIC to compound MIC for antibacterial activity against vancomycin-resistant Staphylococcus aureus VRS10; type: functional
[2] = system: Staphylococcus aureus; test: Bactericidal activity against methicillin resistant Staphylococcus aureus NRS123 (USA400) up to 18 hrs by broth microdilution assay; type: functional; conditions: read-out: MBC99.9
[3] = system: Staphylococcus aureus; test: Ratio of MBC to MIC for methicillin-resistant Staphylococcus aureus USA300; type: functional
Procedure, shortened: (§1)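 MBC/MIC ratio. […] MBC by plating no-growth wells onto tryptic soy agar at 37 °C for at least 18 h; taken as the concentration giving 99.9% growth inhibition.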

[4] = system: Staphylococcus aureus; test: Bactericidal activity against methicillin resistant vancomycin-resistant Staphylococcus aureus VRS12 up to 18 hrs by broth microdilution assay; type: functional; conditions: VRS12, 18 h, read-out: MBC99.9
Procedure, shortened: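 MBC set up from the MIC plates. Aliquots from wells with no growth spotted onto tryptic soy agar and incubated at 37 °C for at least 18 hours. MBC taken as the lowest concentration giving 99.9% inhibition of bacterial growth.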

[5] = system: Staphylococcus aureus; test: Antibacterial activity against methicillin-resistant Staphylococcus aureus USA300 after 20 hrs by broth microdilution assay; type: functional; conditions: USA300, 20 h
Procedure, shortened: (§2)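 Broth microdilution per CLSI in cation-adjusted Mueller Hinton broth. Compounds serially diluted, in triplicate. Incubation at 37 °C for at least 20 hours. MIC taken as the lowest concentration with no visible bacterial growth.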

[6] = system: Staphylococcus aureus; test: Ratio of MBC to MIC for vancomycin-resistant Staphylococcus aureus VRS10; type: functional; procedure, shortened: as §1
[7] = system: Staphylococcus aureus; test: Ratio of MBC to MIC for vancomycin-resistant Staphylococcus aureus VRS12; type: functional; procedure, shortened: as §1
[8] = system: Staphylococcus aureus; test: Antibacterial activity against vancomycin-resistant Staphylococcus aureus VRS10 after 20 hrs by broth microdilution assay; type: functional; conditions: VRS10, 20 h; procedure, shortened: as §2
[9] = system: Staphylococcus aureus; test: Bactericidal activity against methicillin resistant vancomycin-resistant Staphylococcus aureus VRS10 up to 18 hrs by broth microdilution assay; type: functional; conditions: VRS10, 18 h, read-out: MBC99.9
[10] = system: Staphylococcus aureus; test: Antibacterial activity against methicillin-resistant Staphylococcus aureus NRS123 (USA400) after 20 hrs by broth microdilution assay; type: functional; procedure, shortened: as §2
[11] = system: Staphylococcus aureus; test: Bactericidal activity against methicillin-resistant Staphylococcus aureus NRS119 up to 18 hrs by broth microdilution assay; type: functional; conditions: NRS119, 18 h, read-out: MBC99.9
[12] = system: Staphylococcus aureus; test: Bactericidal activity against methicillin-resistant Staphylococcus aureus NRS107 up to 18 hrs by broth microdilution assay; type: functional; conditions: NRS107, 18 h, read-out: MBC99.9
[13] = system: Staphylococcus aureus; test: Bactericidal activity against methicillin resistant vancomycin-resistant Staphylococcus aureus VRS11a up to 18 hrs by broth microdilution assay; type: functional; conditions: read-out: MBC99.9
[14] = system: Staphylococcus aureus; test: Potency index, ratio of vancomycin MIC to compound MIC for antibacterial activity against vancomycin-resistant Staphylococcus aureus VRS11a; type: functional
[15] = system: Staphylococcus aureus; test: Ratio of MBC to MIC for vancomycin-resistant Staphylococcus aureus VRS11a; type: functional; procedure, shortened: as §1
[16] = system: Staphylococcus aureus; test: Ratio of MBC to MIC for methicillin-resistant Staphylococcus aureus NRS107; type: functional; procedure, shortened: as §1
[17] = system: Staphylococcus aureus; test: Ratio of MBC to MIC for methicillin-resistant Staphylococcus aureus NRS119; type: functional; procedure, shortened: as §1
[18] = system: Staphylococcus aureus; test: Potency index, ratio of vancomycin MIC to compound MIC for antibacterial activity against vancomycin-resistant Staphylococcus aureus VRS12; type: functional
[19] = system: Staphylococcus aureus; test: Antibacterial activity against methicillin-resistant Staphylococcus aureus NRS119 after 20 hrs by broth microdilution assay; type: functional; conditions: NRS119, 20 h; procedure, shortened: as §2
[20] = system: Staphylococcus aureus; test: Bactericidal activity against methicillin-resistant Staphylococcus aureus USA300 up to 18 hrs by broth microdilution assay; type: functional; conditions: USA300, 18 h, read-out: MBC99.9
[21] = system: Staphylococcus aureus; test: Antibacterial activity against methicillin-resistant Staphylococcus aureus NRS107 after 20 hrs by broth microdilution assay; type: functional; conditions: NRS107, 20 h; procedure, shortened: as §2
[22] = system: Staphylococcus aureus; test: Antibacterial activity against vancomycin-resistant Staphylococcus aureus VRS12 after 20 hrs by broth microdilution assay; type: functional; conditions: VRS12, 20 h; procedure, shortened: as §2
[23] = system: Staphylococcus aureus; test: Ratio of MBC to MIC for methicillin-resistant Staphylococcus aureus NRS123 (USA400); type: functional; procedure, shortened: as §1
[24] = system: Staphylococcus aureus; test: Antibacterial activity against vancomycin-resistant Staphylococcus aureus VRS11a after 20 hrs by broth microdilution assay; type: functional; procedure, shortened: as §2
[25] = Selectivity index, ratio of toxic concentration for human HRT18 cells to MIC for methicillin-resistant Staphylococcus aureus; type: toxicity; conditions: read-out: Selectivity Index
[26] = system: Staphylococcus aureus; test: Inhibition of UPPS/UPPP in vancomycin-resistant Staphylococcus aureus VRS10 assessed as potentiation of vancomycin-induced antibacterial activity by measuring fold reduction in vancomycin MIC at 0.5 times MIC preincubated for 30 mins followed by vancomycin addition measured after 20 to 22 hrs by broth microdilution assay relative to control
Procedure, shortened: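 VRS10 suspension pre-exposed to compound at ½ × MIC for 30 min at room temperature. […] Incubation at 37 °C for 20–22 h before the MIC was read; untreated bacteria served as control.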

[27] = system: HRT-18 cell line; test: Cytotoxicity against human HRT18 cells assessed as reduction in cell viability up to 32 ug/ml after 2 hrs by MTS assay; type: cell-based; conditions: hrt-18, 2 h
[28] = system: Mus musculus; test: Induction of inflammation in Balb/c mouse infected with methicillin-resistant Staphylococcus aureus USA300 assessed as redness around wounded skin area at 2% administered topically twice daily for 5 consecutive days measured 12 hrs post last dose relative to control; type: organism-based; conditions: in vivo, topical_or_ocular
Procedure, shortened: (§3)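 Female Balb/c mice, 8 weeks old, n=5 per group. Intradermal injection of 40 μL of 1.32×10^9 CFU/mL USA300; a wound formed by ~66 h. Treated topically with a 2% suspension in petroleum jelly twice daily for 5 days; the vehicle group served as control. Wounds excised 12 h after the last dose, homogenized in PBS and plated on mannitol salt agar; sites also observed for redness and swelling.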

[29] = system: Mus musculus; test: Toxicity in wounded skin area of Balb/c mouse infected with methicillin-resistant Staphylococcus aureus USA300 at 2% administered topically twice daily for 5 consecutive days measured 12 hrs post last dose; type: organism-based; conditions: in vivo, topical_or_ocular; procedure, shortened: as §3
[30] = system: Mus musculus; test: Induction of inflammation in Balb/c mouse infected with methicillin-resistant Staphylococcus aureus USA300 assessed as swelling around wounded skin area at 2% administered topically twice daily for 5 consecutive days measured 12 hrs post last dose; type: organism-based; conditions: in vivo, topical_or_ocular; procedure, shortened: as §3
[31] = system: Staphylococcus aureus; test: Antibacterial activity against methicillin-resistant Staphylococcus aureus USA300 in Balb/c mouse skin infection model assessed as reduction in bacterial burden in wounded skin area at 2% administered topically twice daily for 5 consecutive days measured 12 hrs post last dose relative to control; type: functional; design: scale not given: the % may be the effect or the level left; procedure, shortened: as §3

Structure (SMILES) | Ratio [1] | MBC [2] [µg/mL] | Ratio [3] | MBC [4] [µg/mL] | MIC [5] [µg/mL] | Ratio [6] | Ratio [7] | MIC [8] [µg/mL] | MBC [9] [µg/mL] | MIC [10] [µg/mL] | MBC [11] [µg/mL] | MBC [12] [µg/mL] | MBC [13] [µg/mL] | Ratio [14] | Ratio [15] | Ratio [16] | Ratio [17] | Ratio [18] | MIC [19] [µg/mL] | MBC [20] [µg/mL] | also measured
C/C(=N\NC(=N)N)c1sc(-c2ccc(C#CCC3CCCC3)cc2)nc1C | >100 | 2 (≈ 5.27 µM) | <=3 | 2 (≈ 5.27 µM) | 4 (≈ 10.5 µM) | <=3 | <=3 | 2 (≈ 5.27 µM) | 4 (≈ 10.5 µM) | 2 (≈ 5.27 µM) | 4 (≈ 10.5 µM) | 4 (≈ 10.5 µM) | 4 (≈ 10.5 µM) | >100 | <=3 | <=3 | <=3 | >100 | 4 (≈ 10.5 µM) | 4 (≈ 10.5 µM) | MIC [21]: 2 µg/mL (≈ 5.27 µM); MIC [22]: 2 µg/mL (≈ 5.27 µM); Ratio [23]: <=3; MIC [24]: 4 µg/mL (≈ 10.5 µM)
CCCC#Cc1ccc(-c2nc(C)c(/C(C)=N/NC3=NCCN3)s2)cc1 |  |  | <=3 |  | > 64 |  |  |  |  |  |  |  |  |  |  |  |  |  |  | > 64 | 
C/C(=N\NC(=N)N)c1sc(-c2ccc(C#Cc3ccccc3)cc2)nc1C | >100 | 4 (≈ 10.7 µM) | <=3 | 2 (≈ 5.35 µM) | 1 (≈ 2.68 µM) | <=3 | <=3 | 1 (≈ 2.68 µM) | 2 (≈ 5.35 µM) | 1 (≈ 2.68 µM) | 2 (≈ 5.35 µM) | 2 (≈ 5.35 µM) | 2 (≈ 5.35 µM) | >100 | <=3 | <=3 | <=3 | 8 | 1 (≈ 2.68 µM) | 1 (≈ 2.68 µM) | selectivity ratio [25]: 7 to 31; fold change (FC) [26]: 512; Activity [27]: Non-Toxic; MIC [21]: 2 µg/mL (≈ 5.35 µM); MIC [22]: 2 µg/mL (≈ 5.35 µM); Ratio ([23]; read-out: Ratio): 4; MIC [24]: 1 µg/mL (≈ 2.68 µM)
CC(=O)O[C@H]1C[C@@]2(C)[C@@H](C[C@@H](O)[C@H]3[C@@]4(C)CC[C@@H](O)[C@@H](C)[C@@H]4CC[C@@]32C)/C1=C(\CCC=C(C)C)C(=O)O [FUSIDIC ACID] |  |  |  |  |  |  |  |  |  |  |  |  |  |  |  |  |  |  |  |  | Activity [28]: Non-Toxic; Activity [29]: Non-Toxic; Activity [30]: Non-Toxic; Activity [31]: 78%
C/C(=N\NC1=NCCN1)c1sc(-c2ccc(C#CC3CCCC3)cc2)nc1C | >100 | 32 (≈ 81.7 µM) | <=3 | 16 (≈ 40.9 µM) | 4 (≈ 10.2 µM) | <=3 | <=3 | 4 (≈ 10.2 µM) | 8 (≈ 20.4 µM) | 16 (≈ 40.9 µM) | 32 (≈ 81.7 µM) | 32 (≈ 81.7 µM) | 8 (≈ 20.4 µM) | >100 | <=3 | <=3 | <=3 | >100 | 32 (≈ 81.7 µM) | 16 (≈ 40.9 µM) | MIC [21]: 16 µg/mL (≈ 40.9 µM); MIC [22]: 16 µg/mL (≈ 40.9 µM); Ratio [23]: <=3; MIC [24]: 8 µg/mL (≈ 20.4 µM)
C/C(=N\NC(=N)N)c1sc(-c2ccc(C#CC(C)(C)N)cc2)nc1C |  |  | <=3 |  | 64 (≈ 181 µM) |  |  |  |  |  |  |  |  |  |  |  |  |  |  | 64 (≈ 181 µM) | 
C/C(=N\NC1=NCCN1)c1sc(-c2ccc(C#CC(C)(C)C)cc2)nc1C | >100 | 16 (≈ 42.2 µM) | <=3 | 8 (≈ 21.1 µM) | 2 (≈ 5.27 µM) | <=3 | <=3 | 4 (≈ 10.5 µM) | 4 (≈ 10.5 µM) | 4 (≈ 10.5 µM) | 2 (≈ 5.27 µM) | 4 (≈ 10.5 µM) | 4 (≈ 10.5 µM) | >100 | <=3 | <=3 | <=3 | 4 | 2 (≈ 5.27 µM) | 4 (≈ 10.5 µM) | selectivity ratio [25]: 7 to 31; Activity [27]: Non-Toxic; MIC [21]: 2 µg/mL (≈ 5.27 µM); MIC [22]: 4 µg/mL (≈ 10.5 µM); Ratio ([23]; read-out: Ratio): 4; MIC [24]: 4 µg/mL (≈ 10.5 µM)
C/C(=N\NC1=NCCN1)c1sc(-c2ccc(C#CC(C)(C)N)cc2)nc1C |  |  | <=3 |  | > 64 |  |  |  |  |  |  |  |  |  |  |  |  |  |  | > 64 | 
